In one experiment the test system is HeLa. Briefly: Cytotoxicity against human HeLa cells after 72 hrs by MTT assay. It counts as functional, cell-based. The gist of the method: (§1)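 MTT assay. Cells seeded at 7 × 10³ per well; after 24 h, exponentially growing cells were exposed to compound (final 0.005–100 µM) for 72 h. MTT was added for 4 h, then 10% SDS in 0.01 N HCl for 18 h at 37 °C. Absorbance read at 550 nm; survival given as % of untreated cells. IC50 from 6-8 replicate wells, ≥2 independent experiments.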
Background: Tetrazolium dyes change colour on reduction, which living cells bring about.

The next experiment deals with HepG2. Briefly: Cytotoxicity against human HepG2 cells after 72 hrs by MTT assay. Format: functional, cell-based. The conditions noted are these: HepG2, 72 h. In short, it runs like this:
as §1

Experiment [1] in a line: Cytotoxicity against human H295R cells after 72 hrs by MTT assay. It counts as functional, cell-based. The note with it: NCI-H295R. The gist of the method: as §1
In the next experiment the test system is OVCAR-3. The experiment is described as follows: Cytotoxicity against human Ovcar3 cells after 72 hrs by MTT assay. Format: functional, cell-based. The conditions noted are these: OVCAR-3, 72 h. The gist of the method:
as §1

The test system of another experiment is MCF7. Briefly: Cytotoxicity against human MCF7 cells after 72 hrs by MTT assay. It counts as functional, cell-based. The note with it: MCF7, 72 h. The gist of the method:
as §1

The next experiment has as its system ARO. Briefly: Cytotoxicity against human Aro cells after 72 hrs by MTT assay. Format: functional, cell-based. The gist of the method:
as §1

In experiment [2] the test system is A549. The experiment is described as follows: Cytotoxicity against human A549 cells after 72 hrs by MTT assay. The note with it: A549, 72 h. It counts as functional, cell-based. The gist of the method:
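MTT assay. Cells seeded at 7 × 10³ per well; after 24 h, exponentially growing cells were exposed to compound (final 0.005–100 µM) for 72 h. MTT was added for 4 h, then 10% SDS in 0.01 N HCl for 18 h at 37 °C. Absorbance read at 550 nm; survival given as % of untreated cells.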

The next experiment deals with HT-29. The experiment is described as follows: Cytotoxicity against human HT29 cells after 72 hrs by MTT assay. Format: functional, cell-based. The note with it: HT-29, 72 h. The gist of the method:
as §1

The next experiment has as its system PT-45. The experiment is described as follows: Cytotoxicity against human PT45 cells after 72 hrs by MTT assay. Format: functional, cell-based. The note with it: PT-45, 72 h. In short, it runs like this: as §1
The next experiment concerns OE19. The experiment is described as follows: Cytotoxicity against human OE19 cells after 72 hrs by MTT assay. It counts as functional, cell-based. The note with it: OE19, 72 h. The gist of the method: as §1
The next experiment relates to OE33. Briefly: Cytotoxicity against human OE33 cells after 72 hrs by MTT assay. Format: functional, cell-based. The conditions noted are these: OE33, 72 h. In short, it runs like this:
as §1

The nature of experiment [3]: Cytotoxicity againat taxol-resistant human A549T12 cells after 72 hrs by MTT assay. It counts as functional, cell-based. The conditions noted are these: A549, 72 h.
Experiment [4] in a line: Cytotoxicity againat taxol-resistant human A549T24 cells after 72 hrs by MTT assay. Format: functional, cell-based. The conditions noted are these: A549, 72 h.
For experiment [5], the system named is A549. Briefly: Resistance index, ratio of IC50 for A549 cells to IC50 for A549T12 cells. Format: functional, Homo sapiens.
For experiment [6], the system named is A549. Briefly: Cell cycle arrest in human A549 cells assessed as accumulation at G1 phase at 1 uM after 24 hrs. Format: functional. In short, it runs like this: (§2)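 A549 cells grown 24 h in drug-free medium or with compound at 0.1 or 1 µM. Cells were trypsinized, washed twice in PBS, fixed in cold 70% ethanol (30 min, -20 °C), then washed in citrate phosphate buffer and PBS. RNase (100 µg/mL) for 30 min at 37 °C, then propidium iodide (100 µg/mL) for 30 min at room temperature. Flow cytometry at 488/525 nm, ≥15 000 events, 3-4 repeats.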

For experiment [7], the system named is A549. Briefly: Cell cycle arrest in human A549 cells assessed as accumulation at G1 phase at 0.1 uM after 24 hrs. It counts as functional. The gist of the method: as §2
Experiment [8] has as its system A549. The experiment is described as follows: Cell cycle arrest in human A549 cells assessed as accumulation at S phase at 1 uM after 24 hrs. It counts as functional. In short, it runs like this:
as §2

For experiment [9], the system named is A549. The experiment is described as follows: Cell cycle arrest in human A549 cells assessed as accumulation at S phase at 0.1 uM after 24 hrs. It counts as functional. The gist of the method: as §2
The test system of experiment [10] is A549. Briefly: Cell cycle arrest in human A549 cells assessed as accumulation at G2/M phase at 1 uM after 24 hrs. It counts as functional. The gist of the method:
as §2

For experiment [11], the system named is A549. Briefly: Cell cycle arrest in human A549 cells assessed as accumulation at sub Go phase at 1 uM after 24 hrs. Format: functional.
Experiment [12] deals with A549. Briefly: Cell cycle arrest in human A549 cells assessed as accumulation at sub Go phase at 0.1 uM after 24 hrs. Format: functional.
Experiment [13] has as its system A549. Briefly: Cell cycle arrest in human A549 cells assessed as accumulation at G2/M phase at 0.1 uM after 24 hrs. Format: functional. The gist of the method: as §2

Each structure is given as a SMILES string. pIC50: −log10 of the molar value.

As usually defined, the pIC50 is −log10 of the IC50, conventionally taken in molar units. The low end stands for a large IC50, the high end for a small IC50. As for `CCn1ccc2c3c(=O)cc(-c4ccccc4)[nH]c3ccc21`, the pIC50 with HeLa is 8.00; in the experiment with HepG2, 7.30; in experiment [1], 7.52; with OVCAR-3 it was 7.40; with MCF7, 7.40; with ARO, 7.52. The pIC50 in the experiment on A549 [2] is 7.52; with HT-29, 7.52; with PT-45, 7.52; in the experiment on OE19, 7.10; in the experiment with OE33, 6.70; in experiment [3] it was 7.52. Moreover, the pIC50 in [4] is 7.52. For the same molecule, the Ratio IC50 in the experiment on A549 [5] is 1. Moreover, the Activity in the experiment with A549 [6] was 14.1%; with A549 [7] it was 11.7%; in the experiment with A549 [8], 8.1%; in the experiment with A549 [9], 8.1%; in the experiment on A549 [10], 77.3%; in the experiment with A549 [11] it was 0.4%. In addition, the Activity with A549 [12] is on record as 0.6%; with A549 [13], 79.8%.
